Sampled rows, rich in hits. Any-hit rate of the full collection: about 2.3%.
OXTR ag: human OXTR agonists, primary screen, fluorescence, CHO-OTR cells, Fluo-8 calcium; Oxytocin receptor (Homo sapiens), P30559; Fluo-8 calcium fluorescence; normalized: DMSO 0%, oxytocin 100%; activation, % at 3 µM; 320,000 tested, 0.32% active; AID 2435, 2010;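 active means activation above the mean of all tested compounds plus 3 SD, cutoff set per screening run, cut at about 20% in these data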;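 further: peak over basal fluorescence ratio from a 100 s FLIPR kinetic read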
V1R ag counter: agonists of human V1a receptor, primary screen, counter-screen for OXTR agonist project, fluorescence, CHO-V1R cells; Fluo-8 calcium fluorescence, agonist mode; 0% DMSO, 100% 3 nM vasopressin; activation, % at 3 µM; 320,000 tested, 0.25% active; AID 2797, 2010;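 active means activation above the mean activation of all tested compounds plus 3 SD, per screening run, cut at about 20% in these data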;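 further: signal is peak over basal fluorescence ratio across a 100 second FLIPR read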
Target sequence (P37288 whole entry, looked up): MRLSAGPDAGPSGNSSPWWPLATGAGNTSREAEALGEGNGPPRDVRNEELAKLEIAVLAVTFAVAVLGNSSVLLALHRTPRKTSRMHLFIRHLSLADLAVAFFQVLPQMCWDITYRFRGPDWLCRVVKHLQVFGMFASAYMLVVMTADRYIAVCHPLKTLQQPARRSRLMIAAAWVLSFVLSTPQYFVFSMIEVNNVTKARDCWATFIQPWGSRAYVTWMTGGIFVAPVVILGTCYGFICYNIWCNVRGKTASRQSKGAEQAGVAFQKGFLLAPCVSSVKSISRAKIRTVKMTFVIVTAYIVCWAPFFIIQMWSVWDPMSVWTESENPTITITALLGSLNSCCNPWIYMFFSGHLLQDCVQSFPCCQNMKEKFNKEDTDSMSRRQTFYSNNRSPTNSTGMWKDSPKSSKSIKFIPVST
OXTR potentiator: human OXTR potentiators, primary screen, fluorescence, CHO-OTR cells, Fluo-8 calcium. Oxytocin receptor (Homo sapiens), P30559. Fluo-8 calcium fluorescence, potentiator mode; 0% = oxytocin EC15, 100% = EC100. activation, % at 3 µM. AID 2445, 2010. 320,000 tested, 0.061% active;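 active means activation above that plate's cutoff, the mean activation of tested compounds plus 3 SD, cut at about 6.6% in these data, passing the limit was not always enough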
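Material: CHO-OTR cells, human receptor; compound dosing: single dose, 3.0 µM nominal final compound concentration; schedule: 6 min compound pre-incubation at room temperature, 100 s kinetic read; measured by: kinetic Fluo-8 calcium fluorescence; read-out basis: % activation vs EC15 and EC100 oxytocin; controls: EC15 oxytocin alone as 0%, 75 nM oxytocin as 100%; replicates: singlicate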
TAAR1 antag: human TAAR1 antagonists, primary screen, Fluo-8 calcium fluorescence, CHO RD-HGA16 cells. 360,000 tested, 1.5% active. antagonist. Trace amine-associated receptor 1 (Homo sapiens), Q96RJ0. inhibition, % at 3 µM. AID 624466, 2012;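 active means inhibition above a per-plate cutoff, the mean inhibition of test compounds on that plate plus 3 SD, cut at about 49% in these data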
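Material: CHO RD-HGA16 cells bearing hTAAR1; compound dosing: one-point dosing, 3 µM nominal final; schedule: dye loading 75 min at 37 °C, then 30 min room temperature; measured by: calcium fluorescence with Fluo-8; control set: vehicle and agonist controls; replication: n of 1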
TAAR1 ag: human TAAR1 agonists, primary screen, Fluo-8 calcium fluorescence, CHO RD-HGA16 cells. Trace amine-associated receptor 1 (Homo sapiens), Q96RJ0. vehicle wells 0%, saturating PEA agonist 100%. activation, % at 3 µM. 360,000 tested, 0.99% active;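 active means activation above the mean activation of all test compounds in the run plus 3 SD, cut at about 38% in these data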
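test system = CHO RD-HGA16 cells carrying human TAAR1 plus Gα16 | schedule = 17-24 h seeding, 75 min 37 °C dye, 30 min RT | compound dosing = 3 µM single concentration | control set = DMSO and PEA EC100 | replicates = n 1 | signal = Fluo-8 fluorescence, 5 s baseline then 140 s kinetic read | measure = percent activation vs PEA EC100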
A number is an active result; - = inactive; . = no result given.

SMILES	OXTR ag	V1R ag counter	OXTR potentiator	TAAR1 antag	TAAR1 ag
COc1cccc(CNC(=O)[C@H]2CCCN2C(=O)[C@H]2CCCN2C(=O)c2ccc(Cl)cc2)c1	.	.	.	-	-
COc1cc(C2c3[nH]c4ccccc4c3C[C@@H]3C(=O)N(Cc4ccco4)CC(=O)N23)cc(OC)c1OC (stereo partly drawn)	-	-	-	53.2	-
O=C(Cc1ccccc1Cl)Nc1nc2ccccc2[nH]1	-	-	-	-	-
Cc1ccccc1Nc1nnc(SCc2cc([N+](=O)[O-])cc3c2OCOC3)s1	-	-	-	.	.
CCOc1cccc(-c2c(C(=O)N/N=C/c3ccc(C)s3)nnn2-c2nonc2N)c1	-	-	-	-	53
CCN(CC)C(=O)c1ncn2c1C(=O)N[C@@H](C)C2	.	.	.	-	-
COc1ccc2oc(C(=O)NCCc3ccccc3)c(C)c2c1	-	-	-	-	-
NS(=O)(=O)c1ccc(CCNc2cc(=O)n(Cc3ccc(F)cc3)c(=O)[nH]2)cc1	-	-	-	-	-
O=S(=O)(c1ccccc1F)N1CCN(c2nc(-c3cccnc3)nc3ccccc23)CC1	-	-	-	57	-
CCN(CC)C(=O)C1c2ccccc2Oc2ccccc21	47.6	64.0	-	-	-
Cc1ccc(N(CC(=O)O)S(C)(=O)=O)cc1	-	-	-	-	-
CCCNC(=O)C1(C)CCN1C(=O)c1cc(C)n(C)n1 (stereo not drawn)	.	.	.	-	-
CCn1c(SCC(=O)N/N=C/c2ccc(O)c(OC)c2)nc2ccccc21	-	-	-	-	-
CCOc1cccc2sc(N(CCCN(C)C)C(=O)c3ccc(S(=O)(=O)N(C)Cc4ccccc4)cc3)nc12	-	-	-	54	-
Cc1cccc(NC(=O)c2ccc(N(C)C3CCCCC3)c([N+](=O)[O-])c2)n1	-	-	-	63	-
COc1ccc(-c2coc3c(C(=O)Nc4cc(OC)c(OC)c(OC)c4)cccc23)c(C)c1	.	.	.	63	-
NC(=O)c1nsc(C(=O)N(Cc2cccnc2)C(C(=O)NCc2ccccc2)c2ccc(O)cc2)c1N (stereo not drawn)	-	-	-	-	-
COc1ccc(C(=O)Nc2ccc(-c3ccc(C)o3)cc2)cc1S(=O)(=O)N1CCOCC1	-	-	-	67.8	-
OC(c1cccc(Cl)c1)c1nc(/C=C/c2ccccc2)cs1 (stereo not drawn)	.	.	.	-	-
COc1ccc(C(C(=O)NCc2ccccc2)N(Cc2ccco2)C(=O)c2cnccn2)cc1 (stereo not drawn)	-	-	-	53	-
O=S1(=O)CC(N2CCCCC2)CN1Cc1cn(Cc2cccc(Cl)c2)nn1 (stereo not drawn)	.	.	.	-	-
COc1cccc2c1C(=O)c1c(O)c3c(c(O)c1C2=O)C[C@](O)(C(C)=O)C[C@H]3O[C@@H]1C[C@@H](N)[C@@H](O)[C@@H](C)O1	-	21.2	-	-	-
CC(=O)c1c(C)[nH]c(C(=O)COc2cc(C)ccc2C(C)C)c1C	-	-	-	72	-
O=C(O)C1=CC[C@@H](c2ccc(Cl)cc2)N(S(=O)(=O)c2ccc(Cl)cc2)[C@H]1c1ccc(Br)cc1	-	-	-	52	-
O=C(CSc1nc2ccc(N3CCOCC3)cc2c(=O)n1CCc1ccccc1)NCC1CCCO1 (stereo not drawn)	-	-	-	52	-
O=C(O)CC(CC(=O)Nc1ccc(-n2ccc(C(F)(F)F)n2)cc1)c1ccccc1 (stereo not drawn)	-	-	-	-	-
Cc1ccc2nc(C)c(CN3CCN(c4ccc([N+](=O)[O-])cc4Cl)CC3)n2c1	-	-	-	-	43
N#Cc1ccc(-c2ccc(OCC(O)Cn3nnc4ccccc43)cc2)cc1 (stereo not drawn)	-	-	-	56	-
CCCCN(C=O)c1c(CC)nc2c(OCC3CCCCC3)cccn12	.	.	.	-	-
CN1C2CCC1/C(=C\c1ccc(F)cc1)C(=O)/C2=C/c1ccc(F)cc1	-	-	-	-	-
